The results in this text go back to PubChem BioAssay.

The structures appear in SMILES notation. Calls of active or inactive are those of the source.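 The calls were made as follows, unless noted: active = inhibition above 20% together with a positive visual image hit; inconclusive = visual image hit but inhibition not above 20%; inactive = no visual image hit.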

A short description of test [1]: inhibitors of TNFa-induced NFkB p65 translocation, primary screen, imaging, HUVEC, MLSMR starter and 10KST1 sets (AID 438).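 Also: compound added about 3h40 before a 20 min TNFalpha stimulation.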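 As to inhibition: signal is the nuclear over cytoplasmic p65 intensity ratio per well.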 Conditions: HUVEC TNFa-induced p65 nuclear translocation; cell count: measured here: nuclei count (cytotoxicity indicator), at 2.08 µM; inhibition: at 2 µM, stronger effect = higher value, 0% TNFa-plus-vehicle, 100% no-TNFa wells.
Test [2] can be described thus: inhibitors of mutant huntingtin aggregation, primary screen, imaging, exon1htt(103Q)mCFP cells, high-content imaging (AID 483;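 active = visual image review flags a hit and inhibition of aggregation exceeds 20%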;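 also: compound exposure lasted 3 days before fixation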;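 as to nuclei count: percent of the per-plate median nuclei count of sample wells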). Conditions: exon1htt(103Q)mCFP cell line, aggregate imaging, at 2 µM; inhibition of aggregation: stronger effect = higher value; nuclei count: measured here: cell count, toxicity.
Test [3] in a line: inhibitors of E-selectin induction by TNFa, primary screen, imaging, HUVEC, immunofluorescence, MLSMR starter and 10KST1 sets (AID 487;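 active = visually confirmed hit in the image check and inhibition above 20%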;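 as to inhibition: signal is fraction of cell area covered by stained E-selectin grains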;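 as to nuclei count: 100% = median nuclei count of all wells on the same plate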). Conditions: HUVEC TNFalpha-induced E-selectin immunofluorescence imaging, at 2 µM; inhibition: stronger effect = higher value; nuclei count: measured here: cell number, toxicity.
Test [4] addresses Voltage-gated potassium channel subunit beta-2 (Rattus norvegicus) (UniProt P62483). The test is described as follows: KvBeta enzyme negative modulators, primary screen, biochemical, NADPH fluorescence (AID 622;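 active = fluorescence slope higher than the sample average by over 3 SD, cut at about -0.22 in these data, passing the limit was not always enough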;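 also: slope of raw intensity against log time taken from 70 to 1610 s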). Conditions: recombinant KvBeta, 4-cyanobenzaldehyde reduction, at 10 µM, stronger effect = higher value.
Test [5] has the same target. Put plainly: KvBeta positive modulators, primary screen, biochemical, NADPH fluorescence (AID 623;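 active = NADPH fluorescence slope more negative than the mean of all samples by about 3 SD, 99.7% confidence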;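 also: fluorescence intensity change per second fitted from 20 to 320 s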). Conditions: Recombinant KvBeta, NADPH fluorescence decrease slope, 10 min; at 10 µM; stronger effect = lower value.
For test [6], the target named is Muscarinic acetylcholine receptor M4 (Homo sapiens) (UniProt P08173). The test is described as follows: compounds altering M4/GIRK thallium flux, either direction, primary screen, M4 allosteric agonist project, cell-based, HEK293 M4/GIRK, BTC-AM (AID 625;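 active = fluorescence slope after compound addition differing from the mean of all tested samples at 99.7% confidence, mostly higher but some lower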;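 also: thallium influx through GIRK channels coupled to M4 in HEK293 cells with BTC-AM dye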). Conditions: at 10 µM, actives lie on both sides. The procedure, abridged: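 Material – HEK293 cells with M4 receptor and GIRK channels · Buffer or medium – pH 7.3 thallium assay buffer · Doses – one dose, 10 µM final · Timing – cells overnight at 37 °C, BTC-AM loading 1 h, reads 2 min total · Measured by – kinetic fluorescence with BTC-AM dye · Controls – carbachol and DMSO controls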
Chain of Muscarinic acetylcholine receptor M4 (Homo sapiens) (P08173 whole entry, looked up): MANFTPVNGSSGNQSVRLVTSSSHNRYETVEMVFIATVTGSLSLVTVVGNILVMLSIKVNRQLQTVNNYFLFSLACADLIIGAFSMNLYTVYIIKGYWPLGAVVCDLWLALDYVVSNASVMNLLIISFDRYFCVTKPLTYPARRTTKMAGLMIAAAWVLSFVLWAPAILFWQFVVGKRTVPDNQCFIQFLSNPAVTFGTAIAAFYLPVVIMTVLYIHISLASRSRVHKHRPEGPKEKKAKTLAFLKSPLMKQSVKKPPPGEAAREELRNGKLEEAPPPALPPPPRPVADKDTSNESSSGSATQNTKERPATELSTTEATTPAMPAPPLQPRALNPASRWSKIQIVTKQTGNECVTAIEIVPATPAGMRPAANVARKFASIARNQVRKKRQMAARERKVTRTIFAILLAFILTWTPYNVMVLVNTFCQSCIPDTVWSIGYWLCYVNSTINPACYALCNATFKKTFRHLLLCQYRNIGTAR

A short description of test [7]: inhibitors of Sendai virus-induced IRF3 signaling, primary screen, TLR/RLR signaling modifier project, cell-based, Sendai virus stimulus, luciferase, 10K MLSCN set (AID 602276;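 active = inhibition at or above 50% at 10 µM; inactive = inhibition below 50%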;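 also: firefly luciferase from ISG56 promoter only with Renilla not read in this screen; 0% = Sendai virus plus DMSO and 100% = medium plus DMSO without virus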). Conditions: HEK293 RL24 IRF3 luciferase reporter, at 10 µM, stronger effect = higher value.
Test [8] in a line: inhibitors of poly I:C-induced TLR3 signaling, primary screen, cell-based, poly I:C stimulus, luciferase, 10K MLSCN set (AID 602277;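 active = inhibition of the reporter signal at or above 50%; inactive = inhibition below 50%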). Conditions: HEK293-TLR3 RL24 IRF3 luciferase reporter, at 10 µM, stronger effect = higher value.

Chain of Voltage-gated potassium channel subunit beta-2 (Rattus norvegicus) (P62483 whole entry, looked up): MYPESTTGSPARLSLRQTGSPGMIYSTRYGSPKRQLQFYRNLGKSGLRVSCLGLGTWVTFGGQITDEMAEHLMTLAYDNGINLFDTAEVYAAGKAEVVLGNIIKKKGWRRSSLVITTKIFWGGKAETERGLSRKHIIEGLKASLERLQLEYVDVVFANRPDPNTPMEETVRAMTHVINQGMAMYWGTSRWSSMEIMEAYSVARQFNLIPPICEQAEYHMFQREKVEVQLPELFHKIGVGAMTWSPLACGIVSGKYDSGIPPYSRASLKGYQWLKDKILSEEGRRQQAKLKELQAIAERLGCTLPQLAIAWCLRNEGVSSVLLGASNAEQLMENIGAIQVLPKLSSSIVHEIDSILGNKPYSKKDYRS

As to `CSc1ccccc1NC(=O)c1noc2c1CCC2`, the cell count in test [1] was 416. In addition, the inhibition in test [1] was 2.6% (inactive); in test [3], -55.8% (inactive); in test [7], -12.4% (inactive); in test [8], -50.3% (inactive). Further, the inhibition of aggregation in test [2] was -0.9% (inactive). Further, the nuclei count in test [2] is 109%; in test [3] it was 120%. The fluorescence slope was -0.593 (inactive) in test [4] and 0.00589 (inactive) in test [6]. Also, the NADPH fluorescence slope in test [5] is -8e-06 (inactive).
Regarding `COc1ccc(OC)c(NC(=O)CCN2CCN(c3ccccc3F)CC2)c1`, in test [1], the cell count amounted to 529. The inhibition in test [1] was 10.1% (inactive); in test [3], -63.8% (inactive); in test [7], 1.17% (inactive); in test [8], 0.616% (inactive). Moreover, the inhibition of aggregation in test [2] is 10.6% (inactive). The values for the nuclei count in test [2] and in test [3] were 81.2% and 101%, respectively. For the same compound, the fluorescence slope in test [4] was -0.54 (inactive); in test [6], 0.00417 (inactive). The NADPH fluorescence slope in test [5] was -3.3e-05 (inactive).
Regarding `CC1(C)NC(=O)N(CC(O)CN(Cc2ccccc2)Cc2ccccc2)C1=O` (stereo not given), the cell count in test [1] worked out at 606. Further, the inhibition in test [1] was 9.2% (inactive); in test [3], -13% (inactive); in test [7] it was 9.57% (inactive); in test [8], 21.2% (inactive). For the same compound, the inhibition of aggregation in test [2] is 14% (inactive). The nuclei count in test [2] came to 84.4%; in test [3], 113%. The fluorescence slope is -0.299 (inactive) in test [4] and 0.00564 (inactive) in test [6]. For the same compound, the NADPH fluorescence slope in test [5] was -4e-05 (inactive).
Turning to `O=C(c1cc(-c2ccco2)nn1-c1cccc(Cl)c1)N1CCCCC1`, the cell count in test [1] came out at 502. For the same compound, the inhibition in test [1] was -4.7% (inactive); in test [3], 1.9% (inactive); in test [7], 22.9% (inactive); in test [8] it was 36.1% (inactive). Also, the inhibition of aggregation in test [2] is -5.1% (inactive). The nuclei count in test [2] came out at 91%; in test [3], 100%. Also, the fluorescence slope in test [4] was -0.588 (inactive); in test [6], 0.0049 (inactive). In addition, the NADPH fluorescence slope in test [5] was -1.4e-05 (inactive).
As to `Nc1ccc(Sc2nnnn2-c2ccccc2)c(Cl)c1`, in test [1], the cell count worked out at 312. Moreover, the inhibition in test [1] is -5.1% (inactive); in test [3] it was -4% (inactive); in test [7] it was 8.66% (inactive); in test [8], 13% (inactive). Also, the inhibition of aggregation in test [2] is 8% (inactive). Further, the nuclei count turned out to be 108% in test [2] and 78.5% in test [3]. In addition, the fluorescence slope was -0.468 (inactive) in test [4] and 0.00613 (inactive) in test [6]. For the same compound, the NADPH fluorescence slope in test [5] was -3.4e-05 (inactive).
With `Cc1sc2ncnc(OCC(=O)N3CCN(S(=O)(=O)c4ccccc4)CC3)c2c1C`, the cell count in test [1] was 247. Further, the inhibition in test [1] was -7.7% (inactive); in test [3], 16.8% (inactive); in test [7], 16.8% (inactive); in test [8] it was 15.1% (inactive). Moreover, the inhibition of aggregation in test [2] is 11.8% (inactive). Besides, the nuclei count in test [2] was 90.7%; in test [3], 91.8%. Moreover, the fluorescence slope in test [4] is -0.498 (inactive); in test [6] it was 0.00565 (inactive). The NADPH fluorescence slope in test [5] was 3.8e-05 (inactive).
Regarding `c1ccc(CCc2nn3c(Cn4cnc5ccccc54)nnc3s2)cc1`, the cell count in test [1] came to 598. Moreover, the inhibition in test [1] is -3.3% (inactive); in test [3], -29.5% (inactive); in test [7], 14.9% (inactive); in test [8], -3.65% (inactive). Further, in test [2], the inhibition of aggregation is -18% (inactive). Moreover, the results for the nuclei count in test [2] and in test [3] were 100% and 97.5%, respectively. The fluorescence slope in test [4] was -0.53 (inactive); in test [6], 0.00554 (inactive). Further, in test [5], the NADPH fluorescence slope is 2.5e-05 (inactive).
Regarding `COc1ccc(C)cc1S(=O)(=O)N1CCN(Cc2ccccc2)CC1`, the cell count in test [1] amounted to 708. In addition, the inhibition in test [1] is -7.1% (inactive); in test [3], -41.3% (inactive); in test [7] it was 21.4% (inactive); in test [8], 19.5% (inactive). The inhibition of aggregation in test [2] is -4.2% (inactive). Further, the values for the nuclei count in test [2] and in test [3] were 98.5% and 102%, respectively. Besides, the fluorescence slope was -0.558 (inactive) in test [4] and 0.00529 (inactive) in test [6]. Also, the NADPH fluorescence slope in test [5] is -1.1e-05 (inactive).
For the compound `O=c1oc2ccccc2n1CCc1ccccc1`, the cell count in test [1] came out at 470. Moreover, the inhibition in test [1] was -4.6% (inactive); in test [3] it was -76.9% (inactive); in test [7] it was -4.32% (inactive); in test [8], -4.85% (inactive). The inhibition of aggregation in test [2] was 0% (inactive). Moreover, the nuclei count in test [2] is 88.3%; in test [3], 238%. Moreover, the fluorescence slope in test [4] is -0.522 (inactive); in test [6], 0.00443 (inactive). For the same compound, the NADPH fluorescence slope in test [5] is -0.000209 (inactive).
As to `COc1ncnc2c1N=C1CC(C)(C)CC(N)=C1S2`, the cell count in test [1] stood at 309. The inhibition was 0.8% (inactive) in test [1], -16.2% (inactive) in test [3], 13.3% (inactive) in test [7] and 35% (inactive) in test [8]. In addition, in test [2], the inhibition of aggregation is -0.2% (inactive). Further, the nuclei count in test [2] and in test [3] was 115% each time. The fluorescence slope in test [4] was -0.37 (inactive); in test [6], 0.00511 (inactive). The NADPH fluorescence slope in test [5] is -3.5e-05 (inactive).
Regarding `Cc1cc2oc(=O)cc(CN3CCCCC3)c2cc1C(C)C`, the cell count in test [1] came to 366. The inhibition in test [1] was -3.9% (inactive); in test [3] it was 67.8% (active); in test [7] it was 10.7% (inactive); in test [8] it was 40.9% (inactive). The inhibition of aggregation in test [2] is -20.2% (inactive). Further, the nuclei count in test [2] is 91.1%; in test [3], 56.9%. For the same compound, the fluorescence slope in test [4] is -0.56 (inactive); in test [6] it was 0.0051 (inactive). Besides, in test [5], the NADPH fluorescence slope was -2.5e-05 (inactive).
In the case of `CC12CN3CC(C)(CN(C1)C3c1ccc(Br)cc1)C2` (stereo not given), the cell count in test [1] is 565. For the same compound, the inhibition in test [1] was -1.2% (inactive); in test [3] it was -50.4% (inactive); in test [7], 13.8% (inactive); in test [8], 13.4% (inactive). In test [2], the inhibition of aggregation is 5.1% (inactive). For the same compound, the nuclei count is 97.5% in test [2] and 96.1% in test [3]. The fluorescence slope in test [4] was -0.607 (inactive); in test [6], 0.00246 (inactive). The NADPH fluorescence slope in test [5] was -4.3e-05 (inactive).
Regarding `Cc1ccc(NC(=O)CNc2cccc(C)c2C)c(C)c1`, in test [1], the cell count stood at 505. In addition, the inhibition was 2.5% (inactive) in test [1], -54.3% (inactive) in test [3], 5.56% (inactive) in test [7] and -4.35% (inactive) in test [8]. Besides, the inhibition of aggregation in test [2] was -48.7% (inactive). Also, the nuclei count in test [2] came out at 12.5%; in test [3], 107%. Also, the values for the fluorescence slope in test [4] and in test [6] were -0.517 (inactive) and 0.00498 (inactive), respectively. For the same compound, in test [5], the NADPH fluorescence slope is -7.1e-05 (inactive).
With `Nc1cc(-c2ccccc2)ccc1O`, in test [1], the cell count worked out at 329. Further, the inhibition in test [1] was 6.3% (inactive); in test [3], -40.6% (inactive); in test [7], -0.254% (inactive); in test [8] it was 1.06% (inactive). Further, the inhibition of aggregation in test [2] was 33.9% (active). In addition, the values for the nuclei count in test [2] and in test [3] were 88.4% and 103%, respectively. Moreover, the fluorescence slope in test [4] is -0.314 (inactive); in test [6], 0.00771 (inactive). Moreover, the NADPH fluorescence slope in test [5] was -1.6e-05 (inactive).
For the compound `Cc1ccc(S(=O)(=O)N(CC(=O)N2CCOCC2)CC(=O)N2CCOCC2)cc1`, the cell count in test [1] amounted to 676. For the same compound, the inhibition in test [1] was -9% (inactive); in test [3] it was -163% (inactive); in test [7], 13% (inactive); in test [8] it was 27.1% (inactive). The inhibition of aggregation in test [2] was -5.6% (inactive). The nuclei count was 108% in test [2] and 106% in test [3]. For the same compound, the results for the fluorescence slope in test [4] and in test [6] were -0.486 (inactive) and 0.00519 (inactive), respectively. For the same compound, the NADPH fluorescence slope in test [5] is -1.3e-05 (inactive).
